Experiment [1] in a line: Her2 expression decrease, cell viability multiplex – SKBR3 breast tumor cells, AlphaScreen, ATP viability, primary screen (AID 461;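 active = Her2 level under about 52% in both replicate screens, with viability over 70% of control, limit read from the data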;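 for Her2 level: lower value means less Her2 protein in the cells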;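 for viability: percent of carrier control wells set as 100% viability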). The following applies: SKBR3 Her2 protein level, 18-24 h, measured here: SKBR3 viability, ATP luminescence, at 10 µM. In general terms: Alpha assays give light when donor and acceptor beads are brought close together.
In experiment [2] the target is Receptor tyrosine-protein kinase erbB-2 (Homo sapiens) (UniProt P04626). The experiment is described as above. The following applies: 18-24 h, at 10 µM, stronger effect = lower value.
Chain of Receptor tyrosine-protein kinase erbB-2 (Homo sapiens) (P04626 whole entry, looked up): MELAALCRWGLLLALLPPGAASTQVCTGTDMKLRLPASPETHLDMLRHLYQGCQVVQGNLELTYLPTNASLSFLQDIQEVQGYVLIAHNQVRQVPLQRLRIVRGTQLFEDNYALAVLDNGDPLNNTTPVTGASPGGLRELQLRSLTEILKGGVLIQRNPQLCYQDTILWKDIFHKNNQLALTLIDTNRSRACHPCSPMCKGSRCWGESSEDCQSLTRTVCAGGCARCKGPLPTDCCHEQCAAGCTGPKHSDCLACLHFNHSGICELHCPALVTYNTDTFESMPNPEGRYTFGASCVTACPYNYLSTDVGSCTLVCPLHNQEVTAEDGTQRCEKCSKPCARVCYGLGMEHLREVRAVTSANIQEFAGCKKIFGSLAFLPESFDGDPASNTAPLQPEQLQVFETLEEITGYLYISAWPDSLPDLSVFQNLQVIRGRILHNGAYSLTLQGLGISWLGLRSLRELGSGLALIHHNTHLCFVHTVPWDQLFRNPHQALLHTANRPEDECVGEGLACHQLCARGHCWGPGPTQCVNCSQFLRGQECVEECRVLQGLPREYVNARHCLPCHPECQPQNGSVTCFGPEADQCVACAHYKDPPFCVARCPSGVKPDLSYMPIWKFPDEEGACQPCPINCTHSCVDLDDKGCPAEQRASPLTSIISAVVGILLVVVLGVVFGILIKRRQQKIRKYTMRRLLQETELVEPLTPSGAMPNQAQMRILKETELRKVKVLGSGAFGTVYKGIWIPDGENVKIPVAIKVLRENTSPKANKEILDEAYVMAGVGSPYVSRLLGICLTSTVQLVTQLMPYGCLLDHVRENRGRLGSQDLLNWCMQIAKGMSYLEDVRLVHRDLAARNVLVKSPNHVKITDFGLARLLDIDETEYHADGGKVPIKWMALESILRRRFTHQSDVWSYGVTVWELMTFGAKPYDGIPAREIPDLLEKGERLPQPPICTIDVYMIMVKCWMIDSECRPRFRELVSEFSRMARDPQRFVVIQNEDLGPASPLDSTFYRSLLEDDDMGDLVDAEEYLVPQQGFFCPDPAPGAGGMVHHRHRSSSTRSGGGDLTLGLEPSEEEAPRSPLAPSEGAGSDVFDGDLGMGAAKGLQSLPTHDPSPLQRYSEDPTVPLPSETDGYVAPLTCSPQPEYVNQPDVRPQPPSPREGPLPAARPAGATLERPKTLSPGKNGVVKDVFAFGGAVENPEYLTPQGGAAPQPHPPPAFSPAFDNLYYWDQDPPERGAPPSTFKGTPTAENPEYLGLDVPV
Experiment [3] can be described thus: reduced viability of SK-BR-3 breast cancer cells – cell-based, 24 h, human, pilot screen (AID 572;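 active = viability at or below 10% of carrier control in both of two separate runs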;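 note: compound exposure lasted between 18 and 24 h rather than exactly 24 h; 100% = carrier-treated control wells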). The following applies: SK-BR-3 viability, CellTiter-Glo luminescence, at 10 µM, stronger effect = lower value. For orientation: ATP-based viability assays read luminescence as a measure of living cells.
A short description of experiment [4]: HUVEC growth inhibition – cell-based, human, primary screen (AID 575).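 Note: 100% = median of untreated cell wells with 0.1% DMSO on each plate.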 The following applies: HUVEC proliferation, CellTiter-Glo luminescence, 72 h; at 10 µM; stronger effect = lower value. In outline:
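system = HUVEC primary cells | amount = 1250 cells/well | buffer or medium = supplemented EBM, 2% fetal bovine serum | dosing = single-point 10 µM, DMSO 0.1% final | times = 72 h compound incubation | detection = CTG luminescence | read-out = % viability relative to median vehicle-well signal on each plate | control set = vehicle and MePR control wells | format = collagen-coated 384-well format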

Experiment [5] is described as follows: H69AR cell proliferation blockers – human, duplicate replicates, primary screen (AID 580;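 active = viability at or under a set limit in both replicates, limit being median viability minus 3 SD, cut at about 48% in these data, passing the limit was not always enough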;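 note: 100% = mean luminescence of untreated wells and 0% = no signal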). Particulars: H69AR lung tumor cells viability, ATP luminescence, 72 h; at 10 µM; stronger effect = lower value.
Experiment [6] is described as follows: MRP1 drug-resistance reversers in H69AR cells – cell-based, doxorubicin co-treatment, pilot screen (AID 601;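 active = viability loss from added drug above about 55%, and viability with drug at most 40%, in both replicates, limit read from the data, passing the limit was not always enough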). Particulars: CellTiter-Glo, 72 h, at 10 µM; for differential viability (reversal): stronger effect = higher value.
The nature of experiment [7]: yeast transport mutant growth inhibition pilot in 384-well plates, post-Golgi transport modulator project (AID 636; in the data active = inhibition above about 31%). Particulars: absorbance 615 nm, about 18 h, stronger effect = higher value.
Experiment [8] is described as follows: growth suppression of yeast trafficking mutant, preliminary HTS, modulators of trafficking downstream of Golgi apparatus project, 1536-format plate, OD 615 nm (AID 637; in the data active = inhibition above about 30%). The following applies: yeast transport mutant growth, absorbance 615 nm, 18 h; stronger effect = higher value.
The mark [9] stands for this setting: H69AR cells + 2 uM doxorubicin, measured here: viability with 2 uM doxorubicin, stronger effect = lower value.
[10] abbreviates: H69AR cells, compound alone cytotoxicity.

Active and inactive are the calls of the source.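 Rule for the calls, unless noted: active = viability at or below 30% in both replicate assays; inconclusive = viability at or below 30% in just one of the two assays; inactive = the rest.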

For orientation: viability means a read-out of living cells in per cent, often relative to untreated cells. One may read the inhibition as the change of the read-out against control, counted positive when it falls. As to `COc1ccc(S(=O)(=O)n2nc(OC(=O)c3ccc(C)cc3)cc2N)cc1`, the viability in experiment [1] is 92.5%; in experiment [3], 92.5% (inactive); in experiment [4], 91.6% (inactive); in experiment [5], 97.7% (inactive); in experiment [6] (setting [9]), 105%; in experiment [6] (setting [10]), 97.7%. Besides, in experiment [2], the Her2 level is 72% (inactive). Further, the differential viability (reversal) in experiment [6] (H69AR cells + 2 uM doxorubicin) was -7.45% (inactive). The inhibition is -4.47% (inactive) in experiment [7] and -5.67% (inactive) in experiment [8].
For `CCOc1ccc(N(CC)C(=O)COc2cc(=O)n(C)c3ccccc23)cc1`, the viability is 84.5% in experiment [1]; 84.5% (inactive) in experiment [3]; 93.6% (inactive) in experiment [4]; 86.1% (inactive) in experiment [5]; 88.6% in experiment [6] (setting [9]); 86.1% in experiment [6] (setting [10]). For the same compound, in experiment [2], the Her2 level was 86% (inactive). In addition, the differential viability (reversal) in experiment [6] (H69AR cells + 2 uM doxorubicin) is -2.48% (inactive). The inhibition was -3.07% (inactive) in experiment [7] and 0.98% (inactive) in experiment [8].
With `O=S(=O)(NCC1CCCO1)c1cc(Cl)ccc1Br` (stereo not given), the viability in experiment [1] is 87.5%; in experiment [3], 87.5% (inactive); in experiment [4], 109% (inactive); in experiment [5] it was 96.5% (inactive); in experiment [6] (setting [9]), 94.1%; in experiment [6] (setting [10]), 96.5%. Also, in experiment [2], the Her2 level is 121% (inactive). Further, the differential viability (reversal) in experiment [6] (H69AR cells + 2 uM doxorubicin) is 2.42% (inactive). Further, the results for the inhibition in experiment [7] and in experiment [8] were 3.25% (inactive) and 4% (inactive), respectively.
For the compound `COc1ccc(N=c2scc(-c3ccc(S(=O)(=O)N4CCOCC4)cc3)n2CCCO)cc1`, the viability in experiment [1] was 85.5%; in experiment [3], 85.5% (inactive); in experiment [4] it was 96.4% (inactive); in experiment [5], 72.8% (inactive); in experiment [6] (setting [9]), 35.6%; in experiment [6] (setting [10]) it was 72.8%. Besides, the Her2 level in experiment [2] is 80.5% (inactive). Further, in experiment [6] (H69AR cells + 2 uM doxorubicin), the differential viability (reversal) was 37.2% (inactive). Moreover, the inhibition in experiment [7] was 1.67% (inactive); in experiment [8] it was -8.5% (inactive).
In the case of `C=CCNC(=O)CN(c1cccc(Br)c1)S(C)(=O)=O`, the viability in experiment [1] is 96%; in experiment [3] it was 96% (inactive); in experiment [4], 94.6% (inactive); in experiment [5], 102% (inactive); in experiment [6] (setting [9]), 91.3%; in experiment [6] (setting [10]), 102%. Also, the Her2 level in experiment [2] is 106% (inactive). In experiment [6] (H69AR cells + 2 uM doxorubicin), the differential viability (reversal) was 10.9% (inactive). Further, the inhibition in experiment [7] is -5.6% (inactive); in experiment [8], 0.16% (inactive).
As for `O=S(=O)(Nc1ccc(Cc2ccncc2)cc1)N1CCCC1`, the viability in experiment [1] was 88%; in experiment [3] it was 88% (inactive); in experiment [4], 104% (inactive); in experiment [5], 92.4% (inactive); in experiment [6] (setting [9]) it was 98.6%; in experiment [6] (setting [10]), 92.4%. For the same compound, in experiment [2], the Her2 level is 94% (inactive). Further, in experiment [6] (H69AR cells + 2 uM doxorubicin), the differential viability (reversal) is -6.24% (inactive). In addition, the inhibition is -3.92% (inactive) in experiment [7] and -1.97% (inactive) in experiment [8].
Consider `Cc1onc(-c2c(Cl)cccc2Cl)c1C(=O)N1CCc2ccccc21`, for which the viability is 97% in experiment [1]; 97% (inactive) in experiment [3]; 68.1% (inactive) in experiment [4]; 61.6% (inactive) in experiment [5]; 85.9% in experiment [6] (setting [9]); 61.6% in experiment [6] (setting [10]). In addition, the Her2 level in experiment [2] is 91.5% (inactive). For the same compound, the differential viability (reversal) in experiment [6] (H69AR cells + 2 uM doxorubicin) was -24.3% (inactive). Further, the inhibition in experiment [7] was -0.93% (inactive); in experiment [8] it was 2.74% (inactive).
`COc1ccc2nc(NC(=O)CSc3nnc(-c4ccoc4C)n3C)sc2c1`: the viability was 112% in experiment [1]; 112% (inactive) in experiment [3]; 80.2% (inactive) in experiment [4]; 84.8% (inactive) in experiment [5]; 75.4% in experiment [6] (setting [9]); 84.8% in experiment [6] (setting [10]). The Her2 level in experiment [2] is 106% (inactive). Further, the differential viability (reversal) in experiment [6] (H69AR cells + 2 uM doxorubicin) was 9.45% (inactive). In addition, the inhibition in experiment [7] is -6.13% (inactive); in experiment [8] it was -3.87% (inactive).
Regarding `COc1ccc(C(=O)NCCn2ccc3ccccc32)cc1`, the viability is 126% in experiment [1]; 126% (inactive) in experiment [3]; 111% (inactive) in experiment [4]; 92.5% (inactive) in experiment [5]; 84% in experiment [6] (setting [9]); 92.5% in experiment [6] (setting [10]). Moreover, the Her2 level in experiment [2] was 97% (inactive). For the same compound, the differential viability (reversal) in experiment [6] (H69AR cells + 2 uM doxorubicin) is 8.59% (inactive). Moreover, the inhibition is -5.6% (inactive) in experiment [7] and 0.16% (inactive) in experiment [8].
On to `COCCn1c(SCC(=O)Nc2cccc(OC)c2)nnc1-c1ccc(Cl)cc1`, for which the viability in experiment [1] was 98.5%; in experiment [3], 98.5% (inactive); in experiment [4] it was 97% (inactive); in experiment [5], 84.1% (inactive); in experiment [6] (setting [9]) it was 89.3%; in experiment [6] (setting [10]) it was 84.1%. The Her2 level in experiment [2] is 71.5% (inactive). In experiment [6] (H69AR cells + 2 uM doxorubicin), the differential viability (reversal) is -5.18% (inactive). The inhibition in experiment [7] is -6.4% (inactive); in experiment [8], 0.98% (inactive).
With `COc1cccc(CNC(=O)CCn2c(=O)oc3ccccc32)c1`, the viability was 77.5% in experiment [1]; 77.5% (inactive) in experiment [3]; 94.7% (inactive) in experiment [4]; 86.4% (inactive) in experiment [5]; 89.4% in experiment [6] (setting [9]); 86.4% in experiment [6] (setting [10]). In experiment [2], the Her2 level was 94.5% (inactive). Further, the differential viability (reversal) in experiment [6] (H69AR cells + 2 uM doxorubicin) was -3.03% (inactive). For the same compound, the inhibition was -5.92% (inactive) in experiment [7] and -1.82% (inactive) in experiment [8].
Turning to `O=c1c2ccccc2sn1-c1ccc(S(=O)(=O)N2CCCCC2)cc1`, the viability is 91.5% in experiment [1]; 91.5% (inactive) in experiment [3]; 83.9% (inactive) in experiment [4]; 78.1% (inactive) in experiment [5]; 72.3% in experiment [6] (setting [9]); 78.1% in experiment [6] (setting [10]). The Her2 level in experiment [2] is 81.5% (inactive). In experiment [6] (H69AR cells + 2 uM doxorubicin), the differential viability (reversal) is 5.85% (inactive). Moreover, the inhibition is -5.54% (inactive) in experiment [7] and 9.17% (inactive) in experiment [8].
Turning to `COc1cc(C2C(C#N)=C(N)OC3=C2C(=O)CC(C)(C)C3)ccc1OC(=O)N1CCOCC1` (stereo not given), the viability was 84.5% in experiment [1]; 84.5% (inactive) in experiment [3]; 97.6% (inactive) in experiment [4]; 98.8% (inactive) in experiment [5]; 94.2% in experiment [6] (setting [9]); 98.8% in experiment [6] (setting [10]). Moreover, the Her2 level in experiment [2] is 94.5% (inactive). In experiment [6] (H69AR cells + 2 uM doxorubicin), the differential viability (reversal) was 4.58% (inactive). Further, the inhibition was 1.49% (inactive) in experiment [7] and -7.54% (inactive) in experiment [8].
`CCCn1c(=O)c2ccccc2n2c(SCCOc3ccccc3F)nnc12`: the viability in experiment [1] is 72%; in experiment [3], 72% (inactive); in experiment [4] it was 85.2% (inactive); in experiment [5], 88.8% (inactive); in experiment [6] (setting [9]), 70.7%; in experiment [6] (setting [10]), 88.8%. Further, the Her2 level in experiment [2] is 102% (inactive). Further, in experiment [6] (H69AR cells + 2 uM doxorubicin), the differential viability (reversal) was 18.1% (inactive). Moreover, the values for the inhibition in experiment [7] and in experiment [8] were 2.08% (inactive) and -6.72% (inactive), respectively.
As to `COc1ccc2[nH]c(=O)c(CN(Cc3cccs3)S(=O)(=O)c3cccc4nsnc34)cc2c1`, the viability in experiment [1] is 96.5%; in experiment [3] it was 96.5% (inactive); in experiment [4], 59.2% (inactive); in experiment [5], 5.33% (active); in experiment [6] (setting [9]), 5.45%; in experiment [6] (setting [10]) it was 5.33%. The Her2 level in experiment [2] was 80% (inactive). The differential viability (reversal) in experiment [6] (H69AR cells + 2 uM doxorubicin) is -0.125% (inactive). Moreover, the figures for the inhibition in experiment [7] and in experiment [8] were -6.44% (inactive) and 1.43% (inactive), respectively.
On to `CCN1CCN(CCCNC(=O)C2c3ccccc3C(=O)N(C)C2c2ccc(OC)cc2)CC1` (stereo not given), for which the viability in experiment [1] is 102%; in experiment [3], 102% (inactive); in experiment [4] it was 95.9% (inactive); in experiment [5], 110% (inactive); in experiment [6] (setting [9]) it was 93.2%; in experiment [6] (setting [10]) it was 110%. Also, the Her2 level in experiment [2] was 99% (inactive). The differential viability (reversal) in experiment [6] (H69AR cells + 2 uM doxorubicin) was 16.8% (inactive). The values for the inhibition in experiment [7] and in experiment [8] were -1.64% (inactive) and -0.79% (inactive), respectively.

Values taken from PubChem BioAssay.
